The test system of one data set is H146 cancer cell line. The data set can be described thus: Cell death assay. It counts as cell-based, Human. To be noted: H146, 24 h, trypan blue. The method in brief:
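Human small cell lung cancer H146 cells from ATCC, grown in RPMI-1640 with 10% FBS, exposed to test compound for 24 h. Cells then collected and stained with trypan blue. Blue-stained or morphologically unhealthy cells were scored as dead, with at least 100 cells counted per sample.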

Data set [1] deals with cleavage of PARP and caspase-3 in the H146 cell line. The experiment in a line: Western blotting of PARP and caspase-3 cleavage, H146. The format is cell-based, Human. To be noted: H146, 24 h, as low as. The method in brief:
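H146 cells (RPMI-1640, 10% FBS) treated with test compound for 24 h, then lysed on ice for 20 min in RIPA buffer (PBS, 1% NP40, 0.5% Na-deoxycholate, 0.1% SDS) with […] and protease inhibitors. Cleared lysates were protein-quantified, run on 4–20% SDS-PAGE and transferred to PVDF. Blots were blocked in 5% milk and probed with rabbit anti-PARP, anti-caspase-3 and anti-GAPDH, then HRP secondary and chemiluminescence.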
In general terms: In western blotting, separated proteins are transferred to a membrane and probed.

The target of the next data set is Bcl-2 (Homo sapiens, UniProt P10415). The data set can be described thus: FP-based competitive binding assay, Bcl-2.
Bcl-2, sequence (P10415 whole entry): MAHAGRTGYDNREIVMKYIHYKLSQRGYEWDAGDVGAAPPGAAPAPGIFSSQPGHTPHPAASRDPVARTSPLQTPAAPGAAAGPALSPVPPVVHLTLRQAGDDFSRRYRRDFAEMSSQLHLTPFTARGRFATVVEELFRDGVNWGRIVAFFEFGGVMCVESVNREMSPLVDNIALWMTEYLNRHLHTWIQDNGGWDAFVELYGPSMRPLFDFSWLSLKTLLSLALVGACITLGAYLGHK
The subject of data set [2] is H146 small-cell lung cancer cell line. The data set can be described thus: Cell growth assay. It counts as cell-based, Human. To be noted: H146 and H1417.
A further data set can be described thus: Aqueous solubility. The format is physicochemical.
In another data set the target is Bcl-xL (Homo sapiens, UniProt Q07817). The data set can be described thus: FP-based competitive binding assay, Bcl-xL. To be noted: Bcl-2 and Bcl-xL.
Bcl-xL, sequence (Q07817 whole entry): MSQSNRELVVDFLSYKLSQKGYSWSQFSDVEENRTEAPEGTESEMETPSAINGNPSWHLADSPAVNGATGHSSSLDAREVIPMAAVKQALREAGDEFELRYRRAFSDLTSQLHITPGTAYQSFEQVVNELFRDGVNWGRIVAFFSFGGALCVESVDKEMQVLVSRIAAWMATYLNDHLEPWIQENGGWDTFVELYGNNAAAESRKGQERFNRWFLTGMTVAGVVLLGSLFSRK

Molecules are shown by their SMILES. Values joined by “and” are separate entries in the source; they are usually repeats but may differ in a detail not shown here. Identical values can stand only once.

`CCc1c(-c2ccc(Cl)cc2)c(-c2cccc(N3CCN(c4ccc(NS(=O)(=O)c5ccc(N[C@H](CCN(C)C)CSc6ccccc6)c([N+](=O)[O-])c5)cc4)CC3)c2)c(C(=O)O)n1C` [Compound 21, (R)-4-(4-Chlorophenyl)-3-(3-(4-(4-(4-((4-(dimethylamino)-1-(phenylthio)butan-2-yl)amino)-3-nitrophenylsulfonamido)phenyl)piperazin-1-yl)phenyl)-5-ethyl-1-methyl-1H-pyrrole-2-carboxylic acid]: in the data set on H146 cancer cell line, the cell death induction result was “effectively induce cell death in a dose-dependent manner”; the “concentration inducing substantial/robust cell death” value is 30 to 100 nM and 30 nM. The “concentration inducing cleavage of PARP and caspase-3” value in data set [1] was found to be 100 nM.

`CN(C)CC[C@H](CSc1ccccc1)Nc1ccc(S(=O)(=O)Nc2ccc(N3CCN(c4cccc(-c5c(-c6ccc(Cl)cc6)cn(C)c5C(=O)O)c4)CC3)cc2)cc1[N+](=O)[O-]` [Compound 20, (R)-4-(4-Chlorophenyl)-3-(3-(4-(4-(4-((4-(dimethylamino)-1-(phenylthio)butan-2-yl)amino)-3-nitrophenylsulfonamido)phenyl)piperazin-1-yl)phenyl)-1-methyl-1H-pyrrole-2-carboxylic acid]: the cell death induction entry in the data set on H146 cancer cell line is given as “effectively induce cell death in a dose-dependent manner”.

On to `CN(C)CC[C@H](CSc1ccccc1)Nc1ccc(S(=O)(=O)Nc2ccc(N3CCN(c4ccc(-c5c(-c6ccc(Cl)cc6)cn(CC[C@H](O)CO)c5C(=O)NCCCN5CCN(C)CC5)cc4)CC3)cc2)cc1[N+](=O)[O-]` [Compound 12, 4-(4-Chlorophenyl)-1-((S)-3,4-dihydroxybutyl)-3-(4-(4-(4-(4-(((R)-4-(dimethylamino)-1-(phenylthio)butan-2-yl)amino)-3-nitrophenylsulfonamido)phenyl)piperazin-1-yl)phenyl)-N-(3-(4-methylpiperazin-1-yl)propyl)-1H-pyrrole-2-carboxamide], for which the “times less potent than 7 in binding to Bcl-2” value at Bcl-2 is more than 10.

For the compound `CCOC(=O)c1c(-c2cccc(N3CCN(c4ccc(NS(=O)(=O)c5ccc(N[C@H](CCN(C)C)CSc6ccccc6)c([N+](=O)[O-])c5)cc4)CC3)c2)c(-c2ccc(Cl)cc2)cn1C` [Compound 19, (R)-Ethyl 4-(4-chlorophenyl)-3-(3-(4-(4-(4-((4-(dimethylamino)-1-(phenylthio)butan-2-yl)-amino)-3-nitrophenylsulfonamido)phenyl)piperazin-1-yl)phenyl)-1-methyl-1H-pyrrole-2-carboxylate], the “times less potent than 17 in binding to Bcl-2” value at Bcl-2 amounted to 10. In addition, the “times less potent than 17 in cell growth inhibition” value in data set [2] turned out to be 10.

Turning to `CN(C)CC[C@H](CSc1ccccc1)Nc1ccc(S(=O)(=O)Nc2ccc(N3CCN(c4cccc(-c5c(-c6ccc(Cl)cc6)cn(C)c5C(=O)NCCCN5CCN(C)CC5)c4)CC3)cc2)cc1[N+](=O)[O-]` [Compound 16, (R)-4-(4-Chlorophenyl)-3-(3-(4-(4-(4-((4-(dimethylamino)-1-(phenylthio)butan-2-yl)amino)-3-nitrophenylsulfonamido)phenyl)piperazin-1-yl)phenyl)-1-methyl-N-(3-(4-methylpiperazin-1-yl)propyl)-1H-pyrrole-2-carboxamide], the “times more potent than 7 in cell growth inhibition” value in data set [2] is on record as 3–5.

With `CN(C)CC[C@H](CSc1ccccc1)Nc1ccc(S(=O)(=O)Nc2ccc(NCCNc3cccc(-c4c(-c5ccc(Cl)cc5)cn(CC[C@H](O)CO)c4C(=O)NCCCN4CCN(C)CC4)c3)cc2)cc1[N+](=O)[O-]` [Compound 11, 4-(4-Chlorophenyl)-1-((S)-3,4-dihydroxybutyl)-3-(3-((2-((4-(4-(((R)-4-(dimethylamino)-1-(phenylthio)butan-2-yl)amino)-3-nitrophenylsulfonamido)phenyl)amino)ethyl)amino)phenyl)-N-(3-(4-methylpiperazin-1-yl)propyl)-1H-pyrrole-2-carboxamide], the “times less potent than 7 in binding” value at Bcl-2 (Bcl-2/Bcl-xL, protein not specified) was “at least 10”.

For the compound `CN1CCN(CCCNC(=O)c2c(-c3ccccc3)c(-c3ccc(Cl)cc3)cn2CC[C@H](O)CO)CC1` [Compound 4, (S)-4-(4-chlorophenyl)-1-(3,4-dihydroxybutyl)-N-(3-(4-methylpiperazin-1-yl)propyl)-3-phenyl-1H-pyrrole-2-carboxamide], the aqueous solubility entry in “Aqueous solubility” is on record as “excellent aqueous solubility”.

`CN(C)CCC(CSc1ccccc1)Nc1ccc(S(=O)(=O)NC(=O)c2ccc(N3CCN(c4cccc(-c5c(-c6ccc(Cl)cc6)cn(CC[C@H](O)CO)c5C(=O)NCCCN5CCN(C)CC5)c4)CC3)cc2)cc1[N+](=O)[O-]` (stereo in doubt) [Compound 6, 4-(4-Chlorophenyl)-1-((S)-3,4-dihydroxybutyl)-3-(3-(4-(4-(((4-(((S)-4-(dimethylamino)-1-(phenylthio)butan-2-yl)amino)-3-nitrophenyl)sulfonyl)carbamoyl)phenyl)piperazin-1-yl)phenyl)-N-(3-(4-methylpiperazin-1-yl)propyl)-1H-pyrrole-2-carboxamide]: the “times more potent than either 4 or 5 in binding” value on Bcl-xL is recorded as > 10,000.

Turning to `CN(C)CC[C@H](CSc1ccccc1)Nc1ccc(S(=O)(=O)Nc2ccc(N3CCN(Cc4ccccc4-c4ccc(Cl)cc4)CC3)cc2)cc1[N+](=O)[O-]` [Compound 13, (R)-N-(4-(4-((4'-Chloro-[1,1'-biphenyl]-2-yl)methyl)piperazin-1-yl)phenyl)-4-((4-(dimethylamino)-1-(phenylthio)butan-2-yl)amino)-3-nitrobenzenesulfonamide], the “affinity times weaker than that of 1” value on Bcl-2 (Bcl-2 and Bcl-xL) is listed as more than 10.

(Values after PMC3397176 (Journal of Medicinal Chemistry, 2012).)
